Source: PubChem BioAssay
SENP8 block-1: inhibitors of human SENP8 protease | Q96LD8 | actives 0.64% (n = 360,000) | recombinant SENP8, Nedd8 substrate fluorescence | AID 602440 | inhibition, % at 20 µM; in the data active = inhibition mostly above about 40%, no sharp cut-off; inactive = mostly below about 27%
SENP8 block-2: SENP8 protease inhibition | inhibition, % at 10 µM | purified SENP8, Z-RLRGG-aminoluciferin cleavage, luminescence | actives 1.2% (n = 330,000); in the data active = inhibition above about 50%
HSP90 refold inh: blocks HSP90-mediated luciferase refolding in reticulocyte lysate | inhibition, % at 5.6 µM | actives 0.91% (n = 290,000) | AID 1789 | Rabbit reticulocyte lysate, luciferase refolding luminescence, 3 h;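 active = inhibition above the screen-wide mean plus 3 SD, computed separately per campaign, cut at about 16% in these data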;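 note: inhibitors lower the luminescence because luciferase stays unfolded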
SENP6 inh: SENP6 protease inhibition; Q9GZR1; Recombinant SENP6 catalytic domain, aminoluciferin luminescence; inhibition, % at 10 µM; actives 1.8% (n = 330,000); AID 2599;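 active = inhibition above about 50% at the single tested dose, limit read from the data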
SENP7 block: blocks the human protease SENP7. Q9BQF6. recombinant SENP7, Z-RLRGG-aminoluciferin luminescence, 40 min. inhibition, % at 5 µM. actives 1.5% (n = 330,000);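 active = inhibition above about 50% at the single test dose, limit read from the data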
Target sequence (Q9BQF6 706-1050 limits assumed): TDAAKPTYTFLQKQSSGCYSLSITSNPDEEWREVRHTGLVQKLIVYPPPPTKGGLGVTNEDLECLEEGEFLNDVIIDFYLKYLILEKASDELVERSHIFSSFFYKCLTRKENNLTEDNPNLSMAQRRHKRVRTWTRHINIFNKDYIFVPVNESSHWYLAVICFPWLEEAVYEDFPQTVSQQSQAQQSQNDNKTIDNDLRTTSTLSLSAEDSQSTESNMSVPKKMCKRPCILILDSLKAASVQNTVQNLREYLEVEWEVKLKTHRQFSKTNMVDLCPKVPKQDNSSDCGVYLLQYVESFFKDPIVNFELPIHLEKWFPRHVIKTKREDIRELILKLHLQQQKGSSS
SENP1 inh: SENP1 (human) catalytic domain inhibition. Q9P0U3. recombinant SENP1 catalytic domain, CyPet-SUMO1-YPet FRET cleavage. inhibition, % at 10 µM. actives 0.21% (n = 360,000). AID 624204;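 active = inhibition at least 30% at 10 µM, raw YFP signal under a set limit, fluorescence ratio 0.5 to 1.5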
Target sequence (Q9P0U3 419-644 limits assumed): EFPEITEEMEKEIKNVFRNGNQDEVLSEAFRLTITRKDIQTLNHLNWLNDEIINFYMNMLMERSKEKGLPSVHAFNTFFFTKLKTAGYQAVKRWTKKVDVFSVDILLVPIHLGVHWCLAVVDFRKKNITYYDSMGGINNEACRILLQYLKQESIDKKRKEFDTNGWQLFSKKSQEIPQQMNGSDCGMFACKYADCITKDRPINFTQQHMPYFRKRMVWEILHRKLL
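Material: hSENP1 catalytic domain, recombinant; medium: Tris pH 8 with BME, BSA, NP40 and catalase; compound: single concentration of 10 µM compound, 0.5% DMSO final; technique: FRET read of cyan and yellow fluorescence; timing: 50 min enzyme reaction, room temperature, light-protected; reagent: SFCypet-SUMO1-SFYpet substrate at 25 nM; control set: no-enzyme low, enzyme-DMSO high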
SENP8 confirm: confirmation of human SENP8 protease inhibitors | shares compounds with SENP7 block | Recombinant SENP8, Z-RLRGG-aminoluciferin luminescence, 60 min | inhibition, % at 12.5 µM | actives 40% (n = 6,200);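 active = mean inhibition across replicates above about 50%, limit read from the data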
SENP6 confirm: confirmation of human SENP6 protease inhibitors. shares compounds with SENP7 block. recombinant SENP6, Z-RLRGG-aminoluciferin luminescence. inhibition, % at 12.5 µM. actives 58% (n = 6,200). AID 488915
SENP7 confirm: human SENP7 inhibition, confirmed. actives 69% (n = 6,200). shares compounds with SENP7 block. inhibition, % at 12.5 µM. recombinant SENP7, Z-RLRGG-aminoluciferin luminescence, 40 min
Casp3 select: caspase-3 inhibition (SENP selectivity assay); shares compounds with SENP7 block; purified caspase-3, Z-DEVD-aminoluciferin luminescence, 60 min; inhibition, % at 12.5 µM; actives 60% (n = 6,200);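 active = mean inhibition above about 50%, limit read from the data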
Luc interf: counter-screen for SENP inhibitors: luminescence interference; shares compounds with SENP7 block; Pre-incubated SENP8/Z-RLRGG-aminoluciferin, luciferase luminescence interference; inhibition, % at 12.5 µM; actives 39% (n = 6,200); AID 488919;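 active = mean inhibition above about 50% when retested at one dose, limit read from the data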
Each line names hits and unclear results; the compound was inactive in the other large screens (follow-up assays come after a bar, where shown). Only some compounds are listed: those with a hit (about 2.9% of all), similar ones and a draw of the others.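 Rule for the calls, unless noted: active = mean inhibition above about 50% in the one-dose retest (limit read from the data); inactive = the rest.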

Cc1cccc(/N=C/c2sc3ccccc3c2O)n1	SENP8 block-2 62, SENP6 inh 80, SENP7 block 90 | SENP8 confirm inactive | SENP6 confirm inactive | SENP7 confirm inactive | Casp3 select inactive | Luc interf inactive
O=C(/C=C/c1c(F)cccc1Cl)Nc1ccncc1	SENP6 inh 65, SENP7 block 62 | SENP8 confirm inactive | SENP6 confirm inactive | SENP7 confirm inactive | Casp3 select inactive | Luc interf inactive
Cc1ccc(C(=O)Nc2ccccc2Cl)cc1	SENP6 inh 69, SENP7 block 58 | SENP8 confirm 50 | SENP6 confirm 55 | SENP7 confirm 86 | Casp3 select 78 | Luc interf 55
Cc1ccc2c(c1)CCCN2S(=O)(=O)c1cccc(C(=O)Nc2ccccc2C(=O)O)c1	none
Cc1ccc(/C=N/NC(=O)c2ccc(C(=O)N/N=C/c3ccc(C)s3)o2)s1	none
Cc1cc(C)c(OCC(=O)NCCCn2nc(C)cc2C)c(C)c1	none (no result: HSP90 refold inh)
CCOc1ccc(NC(=O)CN(C)S(=O)(=O)c2cccc3cccnc23)cc1	none
COc1ccc(NC(=O)/C=C/c2ccc3c(c2)OCO3)cc1	SENP6 inh 67, SENP7 block 79 | SENP8 confirm inactive | SENP6 confirm inactive | SENP7 confirm 77 | Casp3 select 67 | Luc interf 72
O=C(Nc1ccc2c(c1)Cc1ccccc1-2)c1cc2ccccc2o1	none
CCOC(=O)c1cc2c(nc1N)CCCC2	none
O=C(O)c1cccc(C(=O)Nc2cccc(NC(=O)C3CCCO3)c2)c1 (stereo not drawn)	SENP6 inh 57 | SENP8 confirm 74 | SENP6 confirm 71 | SENP7 confirm 91 | Casp3 select 67 | Luc interf inactive
Cc1nc(N/N=C\c2ccc3c(c2)OCO3)sc1C	SENP6 inh 50 | SENP8 confirm inactive | SENP6 confirm inactive | SENP7 confirm 75 | Casp3 select inactive | Luc interf inactive
O=c1c2ccccc2sc2ccccc12	none (no result: SENP8 block-2, HSP90 refold inh, SENP6 inh, SENP7 block)
Cc1noc(C)c1C(=O)Nc1nc2ccc(S(C)(=O)=O)cc2s1	SENP6 inh 66.0, SENP7 block 62.2 | SENP8 confirm 59.9 | SENP6 confirm 55.5 | SENP7 confirm 84.6 | Casp3 select 84.8 | Luc interf 61.5
COc1ccc(C(=O)/C=C2\Sc3ccccc3N2C)cc1	SENP7 block 53 | SENP8 confirm 74 | SENP6 confirm 77 | SENP7 confirm 92 | Casp3 select 77 | Luc interf inactive
O=C(Nc1ccc(C(=O)N2CCCCC2)cc1)c1cccs1	SENP6 inh 66, SENP7 block 60 | SENP8 confirm inactive | SENP6 confirm inactive | SENP7 confirm 78 | Casp3 select 83 | Luc interf 59
CCCOc1ccc(/C=N/Nc2cccc([N+](=O)[O-])c2)c(O)c1	none
O=C(/C=C/c1ccccc1Cl)Nc1cccnc1	SENP8 block-2 86, SENP6 inh 93, SENP7 block 93 | SENP8 confirm inactive | SENP6 confirm 92 | SENP7 confirm 100 | Casp3 select 89 | Luc interf 90
Cc1cnc(C(=O)OCC(=O)NC2CCCCCCC2)cn1	none
O=C(CN1CCN(S(=O)(=O)c2cccc(F)c2)CC1)Nc1ccnn1C1CCCC1	none (no result: HSP90 refold inh)
O=C(Nc1ccccn1)c1ccc2ccccc2n1	SENP8 block-2 80, SENP6 inh 90, SENP7 block 89 | SENP8 confirm inactive | SENP6 confirm 85 | SENP7 confirm 97 | Casp3 select 86 | Luc interf 85
COc1cc(/C=C(\C#N)c2nc3ccccc3[nH]2)ccc1OC(=O)c1ccco1	SENP8 block-2 83, SENP6 inh 75, SENP7 block 73 | SENP8 confirm 66 | SENP6 confirm 67 | SENP7 confirm 99 | Casp3 select 86 | Luc interf inactive
Cc1cccc(-n2ncc3c(N(CCO)CCO)ncnc32)c1	none
COc1cccc(-c2csc(N3CCN(CC(=O)NNC(=O)c4ccc(Br)cc4)CC3)n2)c1	SENP7 block 101.4 | SENP8 confirm inactive | SENP6 confirm inactive | SENP7 confirm inactive | Casp3 select inactive | Luc interf inactive
Clc1c(-c2ccccc2)nc2ccccn12	SENP8 block-2 55.4, SENP6 inh 64.7, SENP7 block 54.5 | SENP8 confirm inactive | SENP6 confirm inactive | SENP7 confirm 79.7 | Casp3 select 65.8 | Luc interf inactive
O=C(NC1CCCCC1)C(Cc1ccccc1)N1C(=O)C2C3CCC(C3)C2C1=O (stereo not drawn)	SENP7 block 79.5 | SENP8 confirm inactive | SENP6 confirm inactive | SENP7 confirm inactive | Casp3 select inactive | Luc interf inactive
O=C(Nc1cccnc1)c1cc(-c2cccc(Cl)c2)on1	none
CCNc1nc(NOC)nc(OCC#N)n1	none
CC(=O)c1cccc(NC(=S)Nc2cccc3ccccc23)c1	SENP8 block-2 62, SENP6 inh 84 | SENP8 confirm inactive | SENP6 confirm inactive | SENP7 confirm inactive | Casp3 select inactive | Luc interf inactive
COc1ccc(/C=N/Nc2cc(N(C)C)nc(N(C)C)n2)cc1	SENP6 inh 80, SENP7 block 72 | SENP8 confirm inactive | SENP6 confirm 82 | SENP7 confirm 81 | Casp3 select inactive | Luc interf inactive
Oc1ccccc1-c1cc(-c2ccccc2Cl)[nH]n1	SENP8 block-2 95, SENP6 inh 94, SENP7 block 95 | SENP8 confirm 98 | SENP6 confirm 99 | SENP7 confirm 102 | Casp3 select 85 | Luc interf 95
CCOC(=O)N/N=C\c1ccc(OC(=O)c2ccc3c(c2)OCO3)cc1	SENP8 block-2 57.8, SENP6 inh 66.3, SENP7 block 72.0 | SENP8 confirm inactive | SENP6 confirm inactive | SENP7 confirm inactive | Casp3 select inactive | Luc interf inactive
COc1ccc(NC(=O)C2(C)CCN2Cc2ccc3ccccc3c2)cc1OC (stereo not drawn)	none (no result: SENP8 block-2, HSP90 refold inh, SENP6 inh, SENP7 block)
Nc1ccc(Br)c2c1C(=O)c1ccccc1C2=O	none (no result: SENP8 block-1, SENP1 inh)
O=C(Nc1ccc2c(c1)OCO2)c1cc(Cl)ccn1	SENP8 block-2 77, SENP6 inh 84, SENP7 block 81 (no result: HSP90 refold inh) | SENP8 confirm 81 | SENP6 confirm 80 | SENP7 confirm 96 | Casp3 select 88 | Luc interf inactive
